What was measured:
HeLa = experiment: Cytotoxicity against human HeLa cells by MTT method; format: cell-based
In short: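 HeLa human cervix carcinoma cells; viability by MTT colorimetric assay. Absorbance expressed as percent of control, with camptothecin as positive control. IC50 given as mean ± SEM.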

Aorta [1] = experiment: Vasorelaxant activity against KCl-induced contraction in Wistar rat aorta; format: functional, tissue-based
In short: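 Endothelium-intact aortic rings in physiological solution at 37 °C, gassed with 95% O2/5% CO2 and equilibrated 60 min. Compound added cumulatively (10^-6 to 10^-4 M; 0.3–3 or 0.3–10 µg/mL by solubility) on the plateau of 100 mM KCl depolarizing contraction. Response taken as % of initial KCl contraction. IC50 from sigmoidal fit, 95% CI, 3–6 determinations.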

Aorta [2] = experiment: Vasorelaxant activity against KCl-induced contraction in Wistar rat aorta at 10 ug/ml; format: functional; design: scale not given: the % may be the effect or the level left
In short: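 Rat aortic rings at 37 °C, gassed with 95% O2/5% CO2 and equilibrated 60 min; first contraction with 100 mM KCl depolarizing solution. After washing, rings were preincubated 30 min with compound at 10 µg/mL (max 3 µg/mL if poorly soluble; DMSO ≤0.1% in bath) and KCl contraction repeated. Inhibition versus the control contraction after 40 min incubation; mean ± SEM of n.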

| SMILES | IC50 (HeLa) | IC50 (Aorta [1]) | Activity (Aorta [2]) |
| --- | --- | --- | --- |
| CC1(C)CCC[C@]2(C)[C@@H]1CC[C@@]13C(=O)C4[C@H](C[C@@H]21)[C@]4(C)[C@H]3O | 138 µM | 4.65 µM | 17.9% |
| CC1(C)CCC[C@]2(C)[C@@H]1CC[C@@]13[C@H](O)C4[C@H](C[C@@H]21)[C@]4(C)[C@H]3O | > 150 µM |  | 73.4% |
| CC1(C)C(=O)CC[C@]2(C)[C@@H]1CC[C@@]13C(=O)C4[C@H](C[C@H]12)[C@]4(C)C3=O | > 150 µM |  | 84.4% |
| CC1(C)CCC[C@]2(C)[C@@H]1CC[C@@]13[C@H](O)C[C@](C)(CC[C@@H]21)[C@H]3O | > 150 µM |  | 52.2% |
| C=C1[C@H]2CC[C@@]34C(=O)C5[C@H](C[C@H]3[C@]2(C)CC[C@@H]1Br)[C@]5(C)C4=O | > 150 µM |  | 65.5% |
| C=C1[C@H]2CC[C@@]34C(=O)C5[C@H](C[C@H]3[C@]2(C)CC[C@@H]1O)[C@]5(C)C4=O | > 150 µM |  | 83.9% |
| C=C1C[C@]23CC[C@H]4C(C)(C)C(=O)CC[C@]4(C)[C@H]2C[C@@H]1CC3=O | > 150 µM |  | 60.6% |
| C[C@@]1(C(O)CO)CC[C@@H]2C(O)(C1)C(O)C[C@H]1[C@@]2(C)CC[C@H](O)[C@]1(C)CO (some centres not stated) |  | > 80 µM |  |
| CC(C)(C)[Si](C)(C)O[C@@]12CC[C@@]3(C)[C@@H](CC[C@]45C(=O)C6[C@@H](C[C@@H]43)[C@@]6(C)C5=O)[C@]1(C)C2 | > 150 µM |  |  |
| C=C1CCC[C@]2(C)[C@@H]1CC[C@@]13C(=O)C4[C@H](C[C@H]12)[C@]4(C)C3=O | 128 µM | 3.5 µM | 9.2% |
| CC1(C)CCC[C@]2(C)[C@H]3CC[C@]4(C)CC(=O)[C@]3(CC[C@@H]12)[C@H]4O | 153 µM |  | 40.7% |
| CC1(C)CCC[C@]2(C)[C@H]3C[C@@H]4C5C(=O)[C@]3(CC[C@@H]12)[C@H](I)[C@]54C | 150 µM |  | 37.4% |
| CC1(C)C(=O)CC[C@@]2(C)[C@H]1CC[C@]13C(=O)C4[C@@H](C[C@@H]12)[C@]4(C)C3=O | > 150 µM |  | 91.4% |
| CO[C@]1(C)[C@@H](Br)CC[C@@]2(C)[C@@H]3C[C@H]4C5C(=O)[C@@]3(CC[C@@H]21)C(=O)[C@]54C | > 150 µM | 12.3 µM | 33% |
| CC1(C)C(=O)CC[C@]2(C)[C@H]3C[C@@H]4C5C(=O)[C@]3(CC[C@@H]12)[C@@H](O)[C@]54C | > 150 µM |  | 90% |
| C[C@@]12CCC(=O)[C@](C)(CBr)[C@H]1CC[C@@]13C(=O)C4[C@H](C[C@H]12)[C@]4(C)C3=O | > 150 µM |  | 71.8% |
| C[C@@]12CC[C@H](O)[C@](C)(CO)[C@H]1CC[C@@]13CC4[C@H](C[C@H]12)[C@]4(C)C3 | 64 µM | > 80 µM |  |

| SMILES | IC50 (HeLa) | IC50 (Aorta [1]) | Activity (Aorta [2]) |
| --- | --- | --- | --- |
| CC1(C)C(=O)CC[C@]2(C)[C@@H]1CC[C@@]13C(=O)C4[C@H](C[C@@H]21)[C@]4(C)[C@H]3O | > 150 µM |  | 92.7% |
| CC1(C)[C@H](O)CC[C@]2(C)[C@@H]1CC[C@@]13C(=O)C4[C@H](C[C@@H]21)[C@]4(C)[C@H]3O | > 150 µM |  | 90.3% |
| C=C1[C@H]2CC[C@@]34C(=O)C5[C@H](C[C@H]3[C@]2(C)CC[C@@H]1Cl)[C@]5(C)C4=O | > 150 µM | 9.75 µM | 28.5% |
| CC1(C)CCC[C@]2(C)[C@H]3C[C@@H]4C5C(=O)[C@]3(CC[C@@H]12)[C@@H](O)[C@]54C | > 150 µM | 9.1 µM | 22.1% |
| C[C@@]12CCC(=O)[C@](C)(CO)[C@H]1CC[C@@]13CC4[C@H](C[C@H]12)[C@]4(C)C3 | 40.4 µM | 6.3 µM | 17% |
| CC1(C)CCC[C@]2(C)[C@@H]1CC[C@@]13C(=O)C4[C@H](C[C@H]12)[C@]4(C)C3=O | 118 µM | 5.8 µM | 14.5% |
| CC1(C)C(=O)CC[C@]2(C)[C@H]3C[C@@H]4C5C(=O)[C@]3(CC[C@@H]12)[C@H](I)[C@]54C | > 150 µM |  | 95.7% |
| C[C@@H]1C(=O)[C@]23CC[C@H]4C(C)(C)C(=O)CC[C@]4(C)[C@H]2C[C@@H]1CC3=O | > 150 µM |  | 87.9% |
| CC1=CCC[C@]2(C)[C@@H]1CC[C@@]13C(=O)C4[C@H](C[C@H]12)[C@]4(C)C3=O | 125 µM |  |  |
| CC1(C)[C@H]2CC[C@@]34CC5[C@H](C[C@H]3[C@]2(C)CC[C@@H]1O)[C@]5(C)C4 | 25.3 µM | > 80 µM | 67.3% |
| C[C@]12CCC(=O)[C@@](C)(CO)[C@@H]1CC[C@]13C(=O)C4[C@@H](C[C@@H]12)[C@]4(C)C3=O |  |  | 93.1% |
| CC1(C)C(=O)CC[C@@]2(C)[C@@H]3C[C@@H]4[C@@H]5C[C@@]3(CC[C@@H]12)C[C@@]45C | 33.5 µM | > 80 µM | 65.6% |
| CC[C@@]1(O)C(=O)OCc2c1cc1n(c2=O)Cc2cc3ccccc3nc2-1 [CAMPTOTHECIN] | 0.5 µM |  |  |
| C=C[C@@]1(C)CC[C@H]2C(=CC[C@H]3C(C)(C)[C@@H](O)CC[C@]23C)C1 [ISOPIMARANE] | 87.8 µM | 46.2 µM | 54.6% |
| C[C@@H]1C[C@@H](O)[C@H]2[C@@](C)(CO)CCC[C@]2(C)[C@@]1(O)CCc1ccoc1 [MARRUBENOL] |  | 10 µM | 7.9% |
| C/C(=C\CO)CCC[C@H](C)CCC[C@H](C)CCCC(C)C [TRANS-PHYTOL] | 46.6 µM | > 80 µM | 81.4% |

From ChEMBL document CHEMBL1143720, “Vasorelaxant activity of diterpenes from Croton zambesicus and synthetic trachylobanes and their structure-activity relationships” (J Nat Prod, 2007)
